Assay results reported in ChEMBL document CHEMBL4177752, “Discovery of Novel Schizocommunin Derivatives as Telomeric G-Quadruplex Ligands That Trigger Telomere Dysfunction and the Deoxyribonucleic Acid (DNA) Damage Response” (J Med Chem, 2018).
Activity calls are given as the source filed them. The rule behind the calls is not given here.

Assays:
[1] = tested on: HeLa; test: Antiproliferative activity against human HeLa cells after 48 hrs by MTT assay; format: functional, cell-based
Summary of the method: (§1)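 Cells seeded at 5.0×10^3 per well and exposed to a range of compound concentrations for 48 h. MTT (2.5 mg/mL solution) was then added for 4 h, formazan was dissolved in DMSO, and OD was read at 570 nm. HL-60 was grown in RPMI-1640 with 10% FBS, the other lines in DMEM with 10% FBS, at 37 °C and 5% CO2. Triplicates; IC50 taken from mean OD versus concentration curves.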

[2] = Stabilization of F10T hairpin duplex DNA (unknown origin) assessed as change in melting temperature at 1 uM by FRET assay
Summary of the method: (§2)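 FRET melting: 0.2 µM F21T or F10T (FAM/TAMRA-labelled), with or without 1.0 µM ligand, in 10 mM Tris-HCl pH 7.4 with 60 mM KCl. Excitation 470 nm, emission 530 nm, read every 1 °C from 37–99 °C at 1 °C/min with a 30 s hold. ΔTm = Tm(DNA+ligand) − Tm(DNA).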

[3] = tested on: U2OS; test: Antiproliferative activity against human U2OS cells after 48 hrs by MTT assay; format: functional, cell-based; summary of the method: as §1
[4] = tested on: Quadruplex DNA; test: Stabilization of F21T telomeric G-quadruplex DNA (unknown origin) assessed as change in melting temperature at 1 uM by FRET assay; format: nucleic-acid assay; summary of the method: as §2
[5] = target: Quadruplex DNA; test: Binding affinity to HTG21 telomeric G-quadruplex DNA (unknown origin) by SPR method; format: nucleic-acid assay
Summary of the method: (§3)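 SPR: biotinylated HTG21 or hairpin DNA (200 nM) was folded in 50 mM Tris-HCl pH 7.4 with 100 mM KCl and captured to about 1,000 RU on an NLC chip against a blank reference cell. Ligand at 0.625–40 µM was injected at 25 µL/min (400 s association, 300 s dissociation) at 25 °C. The chip was regenerated with 1 M KCl and blank sensorgrams were subtracted.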

[6] = tested on: HL-60; test: Antiproliferative activity against human HL60 cells after 48 hrs by MTT assay; format: functional, cell-based; conditions: HL-60, 48 h; summary of the method: as §1
[7] = Binding affinity to hairpin duplex DNA (unknown origin) at 40 uM by SPR method; summary of the method: as §3
[8] = tested on: A549; test: Antiproliferative activity against human A549 cells after 48 hrs by MTT assay; format: functional, cell-based; conditions: A549, 48 h; summary of the method: as §1
[9] = tested on: SiHa; test: Antiproliferative activity against human SiHa cells after 48 hrs by MTT assay; format: functional, cell-based; summary of the method: as §1

SMILES	IC50 [1] [µM]	ΔTm [2] [°C]	IC50 [3] [µM]	ΔTm [4] [°C]	Kd [5] [µM]	IC50 [6] [µM]	Activity [7]	IC50 [8] [µM]	IC50 [9] [µM]
CCN(CC)CCCN1C(=O)/C(=C\c2nc3cc(N4CCN(C)CC4)c(F)cc3c(=O)[nH]2)c2ccccc21	> 50	0.3	> 50	5.8	> 40	13.2	inactive	> 50	> 50
CN(C)CCCN(CCCN(C)C)c1cc2nc(/C=C3\C(=O)Nc4ccccc43)[nH]c(=O)c2cc1F	48.6	0.2	> 50	12.6	23	16.1	inactive	> 50	10.1
CN(C)CCCNc1ccc2c(=O)[nH]c(/C=C3\C(=O)Nc4cc(N5CCN(C)CC5)ccc43)nc2c1	49	0.1	14.1	16.5	> 40	4.3	inactive	19	11.5
CCN(CC)CCCNc1cc2nc(/C=C3\C(=O)Nc4cc(N5CCN(C)CC5)c(F)cc43)[nH]c(=O)c2cc1F	9.6	0.1	10.2	25.3	4.9	5.7	inactive	6.1	7.9
CN(C)CCCNc1cc2nc(/C=C3\C(=O)Nc4cc(N5CCOCC5)c(F)cc43)[nH]c(=O)c2cc1F	30.1	0.1	> 50	11.9	> 40	3.4	inactive	> 50	> 50
O=C1Nc2cc(N3CCOCC3)c(F)cc2/C1=C/c1nc2cc(NCCCN3CCCC3)c(F)cc2c(=O)[nH]1	> 50	0.3	> 50	8.4	> 40	3.8	inactive	> 50	42.5
O=C1Nc2cc(N3CCOCC3)c(F)cc2/C1=C/c1nc2cc(NCCCN3CCOCC3)c(F)cc2c(=O)[nH]1	> 50	0.2	> 50	5.2	> 40	> 50	inactive	> 50	> 50
CN(C)CCNc1cc2nc(/C=C3\C(=O)Nc4cc(N5CCN(C)CC5)ccc43)[nH]c(=O)c2cc1F	15.7	0.2	6.3	18	> 40	7.8	inactive	2.2	3.4
CCN(CC)CCCNc1cc2nc(/C=C3\C(=O)Nc4ccccc43)[nH]c(=O)c2cc1F	> 50	0.1	12.6	10	> 40	7.5	inactive	8.6	23.4
CCN(CC)CCNc1cc2nc(/C=C3\C(=O)Nc4cc(N5CCN(C)CC5)c(F)cc43)[nH]c(=O)c2cc1F	9	0.3	8.2	23.1	22	1.7	inactive	6.1	12.4
CN(C)CCCNc1cc2nc(/C=C3\C(=O)Nc4ccccc43)[nH]c(=O)c2cc1F	13.4	0.2	18.7	11.8	> 40	3.2	inactive	14.8	17.1
CN1CCN(c2ccc3c(c2)NC(=O)/C3=C\c2nc3cc(NCCN4CCCCC4)c(F)cc3c(=O)[nH]2)CC1	20.5	0.2	3.6	18.7	> 40	2.8	inactive	1.8	5.4
CCN(CC)CCCNc1cc2nc(/C=C3\C(=O)Nc4cc(N5CCOCC5)c(F)cc43)[nH]c(=O)c2cc1F	34.3	0.1	32.4	9	> 40	4.2	inactive	> 50	43.6
CN1CCN(c2cc3c(cc2F)/C(=C/c2nc4cc(N5CCN(C)CC5)c(F)cc4c(=O)[nH]2)C(=O)N3)CC1	> 50	0.1	> 50	12.2	> 40	12.3	inactive	> 50	> 50
CN1CCN(c2cc3c(cc2F)/C(=C/c2nc4cc(NCCCN5CCCC5)c(F)cc4c(=O)[nH]2)C(=O)N3)CC1	9	0.3	16.4	23.6	7.9	2.9	inactive	25.3	9.4
CN(C)CCCNc1cc2nc(/C=C3/C(=O)Nc4ccccc43)n(CCCN(C)C)c(=O)c2cc1F	27.1	0.1	28.4	9.2	> 40	8.2	inactive	18.2	30.5
CCN(CC)CCCNc1cc2nc(/C=C3\C(=O)Nc4cc(N5CCN(C)CC5)ccc43)[nH]c(=O)c2cc1F	10	0.2	7.6	20.6	7.4	5.4	inactive	2.3	2.8
CN1CCN(CCCNc2cc3nc(/C=C4\C(=O)Nc5cc(N6CCN(C)CC6)c(F)cc54)[nH]c(=O)c3cc2F)CC1	8.8	0.1	12.7	19.8	9.6	3.3	inactive	9.7	2.8
CN1CCN(c2cc3c(cc2F)/C(=C/c2nc4cc(NCCN5CCCC5)c(F)cc4c(=O)[nH]2)C(=O)N3)CC1	10.5	0.1	7.1	22.7	21	2.7	inactive	5.6	9.3
